Screening data as filed in PubChem BioAssay.
M4 ag: agonists of human muscarinic M4 receptor (CHRM4). P08173. CHO-K1 hM4/Gqi5, Fluo-8 calcium fluorescence; vehicle 0%, full acetylcholine response 100%. activation, % at 3 µM. 0.14% of 360,000 active;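 active = activation above the run mean over all test wells plus 3 SD, cut at about 32% in these data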;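 also: peak over basal fluorescence ratio per well then scaled between controls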
Target sequence (P08173 whole entry, looked up): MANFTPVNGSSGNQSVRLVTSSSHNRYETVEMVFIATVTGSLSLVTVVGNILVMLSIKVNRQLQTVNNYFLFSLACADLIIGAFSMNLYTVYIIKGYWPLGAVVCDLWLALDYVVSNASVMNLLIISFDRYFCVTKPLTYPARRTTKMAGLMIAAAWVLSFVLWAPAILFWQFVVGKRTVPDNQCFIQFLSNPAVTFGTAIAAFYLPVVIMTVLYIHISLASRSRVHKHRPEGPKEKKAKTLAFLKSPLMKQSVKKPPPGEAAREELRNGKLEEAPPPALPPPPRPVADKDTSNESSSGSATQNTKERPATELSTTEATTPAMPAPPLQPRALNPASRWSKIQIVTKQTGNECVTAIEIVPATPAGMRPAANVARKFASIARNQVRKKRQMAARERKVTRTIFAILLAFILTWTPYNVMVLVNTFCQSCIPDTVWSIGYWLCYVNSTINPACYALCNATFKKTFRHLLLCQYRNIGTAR
CHRM5 PAM: positive allosteric modulators of human muscarinic M5 receptor; P08912; CHO-K1 hM5, Fluo-8 calcium, ACh EC20 PAM; 0% = ACh EC20, 100% = ACh EC100; activation, % at 3 µM; 0.3% of 360,000 active; AID 624038;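 active = activation above the run cutoff, the mean activation of all test compounds plus 3 SD, cut at about 18% in these data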
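Assay system – human M5 receptor in CHO-K1 cells · Read-out – % activation, ACh-normalized · Technique – Fluo-8 calcium fluorescence · Dosing – single-point, 3 µM nominal · Incubation – Fluo-8 loading 80 min at 37 °C plus 30 min room temperature · Repeats – singlicate, one well per test compound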
CHRM4 PAM: CHRM4 positive allosteric modulation; P08173; activation, % at 3 µM; CHO-K1 hM4/Gqi5, Fluo-8 calcium fluorescence, ACh EC20; 0% = ACh EC20, 100% = maximal ACh; 0.4% of 360,000 active; AID 624126;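 active = activation above its plate's cutoff, the mean activation of sample wells plus 3 SD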
CHRM4 antagonist: antagonists of human muscarinic M4 receptor (CHRM4); P08173; CHO-hM4 cells, ACh EC80, Fluo-8 calcium fluorescence; inhibition, % at 3 µM; 0.73% of 360,000 active; AID 624125;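 active = inhibition above its plate's cutoff, the mean inhibition of sample wells plus 3 SD, cut at about 27% in these data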
M5 antag: CHRM5 antagonism in calcium assay; P08912; CHO-hM5 cells, Fluo-8 calcium fluorescence, ACh EC80; inhibition, % at 3 µM; 0.59% of 360,000 active;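 active = inhibition above a per-plate cutoff, the mean of that plate's test compounds plus 3 SD, cut at about 27% in these data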
M5 ag: agonists of human muscarinic M5 receptor (CHRM5); P08912; CHO-K1 hM5 cells, Fluo-8 calcium fluorescence; 0% DMSO wells, 100% maximal acetylcholine response; activation, % at 3 µM; 0.19% of 360,000 active; AID 624037;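 active = activation above the run's mean over test compounds plus 3 SD, cut at about 23% in these data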;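 also: signal is peak over basal fluorescence ratio across the kinetic read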
Numbers stand for hits. Hits are enriched below; roughly 1.9% of the tested compounds scored in any of these assays.

Screening OC(C#CCN1CCCCCC1)(c1ccccc1)c1cccnc1 (stereo unspecified) returned M4 ag inactive, CHRM5 PAM inactive, CHRM4 PAM inactive, CHRM4 antagonist 82, M5 antag 55 and M5 ag inactive.
For O=C(Nc1ccc(Cl)cc1)Nc1ccccc1CC[N+](=O)[O-] the results were M4 ag inactive, CHRM5 PAM inactive, CHRM4 PAM inactive, CHRM4 antagonist inactive, M5 antag 29 and M5 ag inactive.
For CC(Sc1ccsc1[N+](=O)[O-])C(=O)NCc1ccco1 (stereo unspecified) the results were M4 ag inactive, CHRM5 PAM inactive, CHRM4 PAM 22.9, CHRM4 antagonist inactive, M5 antag inactive and M5 ag inactive.
`CC(=O)c1ccc(-c2ccc(C(=O)NCC3CCCO3)o2)cc1` (stereo unspecified) gave M4 ag inactive, CHRM5 PAM inactive, CHRM4 PAM inactive, CHRM4 antagonist inactive, M5 antag inactive and M5 ag inactive.
O=C1CSC(c2ccc([N+](=O)[O-])cc2)N1c1ccc(O)cc1 (stereo unspecified) was read as M4 ag inactive, CHRM5 PAM inactive, CHRM4 PAM inactive, CHRM4 antagonist inactive, M5 antag inactive and M5 ag inactive.
Screening CCc1nccn1S(=O)(=O)c1cc(OC)ccc1OC returned M4 ag inactive, CHRM5 PAM inactive, CHRM4 PAM inactive, CHRM4 antagonist inactive, M5 antag inactive and M5 ag inactive.
Screening Cc1csc2c(N3CCN(C(=O)Nc4ccccc4)CC3)ncnc12 returned M4 ag inactive, CHRM5 PAM inactive, CHRM4 PAM inactive, CHRM4 antagonist inactive, M5 antag inactive and M5 ag inactive.
For Cc1cc(NC(=O)c2cccnc2)ccc1NC(=O)c1cc2ccccc2o1 the results were M4 ag 33, CHRM5 PAM inactive, CHRM4 PAM inactive, CHRM4 antagonist inactive, M5 antag inactive and M5 ag inactive.
Screening O=C(NCC(c1cccs1)N1CCOCC1)c1ccc(Cl)s1 (stereo unspecified) returned M4 ag inactive, CHRM5 PAM inactive, CHRM4 PAM inactive, CHRM4 antagonist inactive, M5 antag inactive and M5 ag inactive.
Cc1c(C(=O)NCCC2=CCCCC2)oc2ccc(S(=O)(=O)N3CCC4(CC3)OCCO4)cc12 was read as M4 ag inactive, CHRM5 PAM inactive, CHRM4 PAM inactive, CHRM4 antagonist 34, M5 antag inactive and M5 ag inactive.
For c1ccc(-n2c3ccccc3c3ccccc32)cc1 the results were M4 ag inactive, CHRM5 PAM 19, CHRM4 PAM inactive, CHRM4 antagonist inactive, M5 antag inactive and M5 ag inactive.
`COc1ccc(/C=C2\COc3ccccc3C2=O)cc1OC` gave M4 ag inactive, CHRM5 PAM inactive, CHRM4 PAM inactive, CHRM4 antagonist inactive, M5 antag inactive and M5 ag inactive.
Screening CCN(CC)CCNC(=O)C12CC3CC(C)(CC(C)(C3)C1)C2 returned M4 ag inactive, CHRM5 PAM inactive, CHRM4 PAM inactive, CHRM4 antagonist inactive, M5 antag inactive and M5 ag inactive.
COc1ccc(NC(=O)CCNC(=O)C2CCN(S(=O)(=O)c3ccccc3)CC2)cc1OC was read as M4 ag inactive, CHRM5 PAM inactive, CHRM4 PAM inactive, CHRM4 antagonist inactive, M5 antag inactive and M5 ag inactive.
Cc1cc(OCc2cc(C(=O)N3CCC(Oc4cccnc4)CC3)no2)cc(C)c1Cl was read as M4 ag inactive, CHRM5 PAM inactive, CHRM4 PAM inactive, CHRM4 antagonist 34.6, M5 antag inactive and M5 ag inactive.
For Cn1c(=O)c(=O)n(C)c2cc(S(=O)(=O)N3CCCC3C(=O)Nc3ccc(F)cc3)ccc21 (stereo unspecified) the results were M4 ag inactive, CHRM5 PAM inactive, CHRM4 PAM inactive, CHRM4 antagonist inactive, M5 antag inactive and M5 ag inactive.
`COC(=O)C[C@H]1C=C[C@@H](NC(=O)C2CC2)[C@@H](CO)O1` gave M4 ag inactive, CHRM5 PAM 20.4, CHRM4 PAM inactive, CHRM4 antagonist inactive, M5 antag inactive and M5 ag inactive.
Screening COc1cccc(CN(C)C(=O)c2cc(-c3ccc(F)cc3)nc3ccccc23)c1 returned M4 ag inactive, CHRM5 PAM inactive, CHRM4 PAM inactive, CHRM4 antagonist inactive, M5 antag inactive and M5 ag inactive.
Screening COc1cccc(Nc2nc(C(N)Cc3ccc(C(F)(F)F)cc3)cs2)n1 (stereo unspecified) returned M4 ag inactive, CHRM5 PAM inactive, CHRM4 PAM inactive, CHRM4 antagonist inactive, M5 antag inactive and M5 ag inactive.
For O=CNc1cc(-c2cccc(F)c2)cn2c(-c3ccc(F)c(Cl)c3)cnc12 the results were M4 ag inactive, CHRM5 PAM inactive, CHRM4 PAM inactive, CHRM4 antagonist inactive, M5 antag inactive and M5 ag inactive.
Screening CCOc1ccc(NC(=O)NCc2ccc3c(c2)OCO3)cc1 returned M4 ag inactive, CHRM5 PAM inactive, CHRM4 PAM inactive, CHRM4 antagonist inactive, M5 antag inactive and M5 ag inactive.
`CCN(c1ccccc1)S(=O)(=O)c1cc(C(=O)O)ccc1C` gave M4 ag inactive, CHRM5 PAM inactive, CHRM4 PAM 17, CHRM4 antagonist inactive, M5 antag inactive and M5 ag inactive.
`COc1cccc(C2SCC(=O)N2c2ccc(Cl)cc2)c1OC` (stereo unspecified) gave M4 ag inactive, CHRM5 PAM inactive, CHRM4 PAM inactive, CHRM4 antagonist 59, M5 antag 28 and M5 ag inactive.
`CCNC(=O)c1cc2c(c(-c3cccc(-c4cc5ccccc5o4)c3)n1)[C@H](CCO)N(C(=O)NC(C)C)C2` gave M4 ag inactive, CHRM5 PAM inactive, CHRM4 PAM inactive, CHRM4 antagonist 29, M5 antag inactive and M5 ag inactive.
For CCC(C)n1c(NC(=O)c2ccccc2)c(C#N)c2nc3ccccc3nc21 (stereo unspecified) the results were M4 ag inactive, CHRM5 PAM 19, CHRM4 PAM inactive, CHRM4 antagonist inactive, M5 antag inactive and M5 ag inactive.
Cc1ccc(SCC(=O)Nc2ccc(S(=O)(=O)Nc3ncccn3)cc2)cc1 was read as M4 ag inactive, CHRM5 PAM inactive, CHRM4 PAM inactive, CHRM4 antagonist inactive, M5 antag inactive and M5 ag inactive.
Screening CCc1ccc(C2CC(c3ccccc3Cl)Nc3nc(N)nn32)cc1 (stereo unspecified) returned M4 ag inactive, CHRM5 PAM inactive, CHRM4 PAM inactive, CHRM4 antagonist inactive, M5 antag inactive and M5 ag 24.
`Cc1cc(C)nc(/N=C(\N)Nc2ccc(F)c([N+](=O)[O-])c2)n1` gave M4 ag 55.5, CHRM5 PAM inactive, CHRM4 PAM inactive, CHRM4 antagonist inactive, M5 antag inactive and M5 ag inactive.
For Cc1ccc2c(C(=O)CN3CCCCC3)c(C)[nH]c2c1 the results were M4 ag inactive, CHRM5 PAM inactive, CHRM4 PAM inactive, CHRM4 antagonist inactive, M5 antag inactive and M5 ag inactive.
